Assay results from different studies.
pEC50, pIC50: −log10 of the molar value.
Read-out: cell growth or viability

Structure (SMILES)	cell line	technique	tested at	time	endpoint	result
O=C(NO)c1ccc(Cn2cnc3c(Nc4ccc(Br)cc4F)ncnc32)cc1	U-937	MTT	–	72 h	pIC50	5.67
CCCCCCCCCCCCCCCCCCOc1ccc(CC(=O)OCC[N+]2(C)CCCC2)cc1	NCI-H226	SRB	10 µM	–	inhibition	7.36%
Cc1nc(Nc2ncc(C(=O)Nc3c(C)cccc3Cl)s2)cc(N2CC[C@H](O)C2)n1	SU-DHL-8	ATP luminescence	–	72 h	pIC50	< 5.00
CN(C)CCNC(=O)c1ccc(-c2nc3ccc4[nH]ncc4c3c3c2CCCC3)cc1	ML-2	–	–	72 h	GI50	0.152 µM
CCCCCCCCCCCCCCCCCCOc1cccc(CC(=O)OCC[N+]2(C)CCCCC2)c1	NCI-H226	SRB	10 µM	–	inhibition	10.8%
COc1cccc2c1C(=O)c1c(O)c3c(c(O)c1C2=O)C[C@@](O)(C(=O)CO)C[C@@H]3O[C@H]1C[C@H](N)[C@H](O)[C@H](C)O1	U-937	–	–	96 h	pIC50	7.65
CCCCCCCCCCCCCCCCCCOc1cccc(CC(=O)OCC[N+]2(C)CCOCC2)c1	NCI-H226	SRB	10 µM	–	inhibition	6.29%
O=C(NO)c1ccc(Cn2cnc3c(Nc4cccc([N+](=O)[O-])c4)ncnc32)cc1	U-937	MTT	–	72 h	pIC50	5.70
CN(C)CCNC(=O)c1ccc(-c2nc3ccc4[nH]ncc4c3c3c2CCCCC3)c(F)c1	U-937	–	–	72 h	GI50	1.17 µM
CC(C)(C)c1cnc(CSc2cnc(NC(=O)C3CCN(C(=O)CCCCCCCN4Cc5cc6c(cc5C4)C(=O)N(C4CCC(=O)NC4=O)C6=O)CC3)s2)o1 (stereo not shown)	NCI-H226	MTT	–	–	pIC50	7.24
Cc1n[nH]c2ccc3nc(-c4ccc(C(=O)NCCN(C)C)cc4F)c4c(c3c12)CCCC4	ML-2	–	–	72 h	GI50	0.095 µM
Nc1ccccc1NC(=O)c1ccc(Cn2cnc3c(Nc4ccc(Br)cc4F)ncnc32)cc1	U-937	MTT	–	72 h	pIC50	5.86
CCc1nc(C(N)=O)c(Nc2ccc(N3CCC(N4CCN(C)CC4)CC3)c(OC)c2)nc1NC1CCOCC1	ML-2	–	–	72 h	GI50	0.902 µM
C=C(NC(=O)C(=C)NC(=O)c1csc(C2=N[C@@H]3c4csc(n4)[C@H]4NC(=O)c5csc(n5)[C@H]([C@](C)(O)[C@@H](C)O)NC(=O)[C@H]5CSC(=N5)/C(=C/C)NC(=O)[C@H]([C@@H](C)O)NC(=O)c5csc(n5)[C@]3(CC2)NC(=O)[C@H](C)NC(=O)C(=C)NC(=O)[C@H](C)NC(=O)[C@H]([C@@H](C)CC)N[C@@H]2C=Cc3c([C@H](C)O)cc(nc3[C@H]2O)C(=O)O[C@@H]4C)n1)C(N)=O	Calu-1	–	–	–	pEC50	5.49
C=C[C@]1(C)C=C2CC[C@H]3C(C)(C)CCC[C@]3(C)[C@H]2CC1	HuCC-A1	MTT	–	75 h	pIC50	3.97
Cc1n[nH]c2ccc3nc(-c4ccc(C(=O)NCCN(C)C)cc4)c4c(c3c12)CCCCC4	U-937	–	–	72 h	GI50	5.92 µM
CCCCCCCCCCCCCCCCCCOc1ccccc1CC(=O)OCC[N+](C)(C)C	NCI-H226	SRB	10 µM	–	inhibition	71.3%
CN(C)CCNC(=O)c1ccc(-c2nc3ccc4[nH]ncc4c3c3c2CCCCC3)cc1	U-937	–	–	72 h	GI50	1.48 µM
COc1cccc2c1C(=O)c1c(O)c3c(c(O)c1C2=O)C[C@@](O)(C(=O)CO)C[C@@H]3O[C@H]1C[C@H](N)[C@H](O)[C@H](C)O1	HuCC-A1	MTT	–	75 h	pIC50	6.08
CCCCCCCCCCCCCCCCCCOc1ccccc1CC(=O)OCC[N+](CC)(CC)CC	NCI-H226	SRB	10 µM	–	inhibition	46.3%
COc1cccc2c1C(=O)c1c(O)c3c(c(O)c1C2=O)C[C@@](O)(C(=O)CO)C[C@@H]3O[C@H]1C[C@H](N)[C@H](O)[C@H](C)O1	HuCC-A1	MTT	–	–	pIC50	6.06
O=C(NO)c1ccc(Cn2cnc3c(Nc4ccc(Cl)cc4)ncnc32)cc1	U-937	MTT	–	72 h	pIC50	5.10
CCCCCCCCCCCCCCCCCCOc1ccccc1CC(=O)OCC[N+]1(C)CCOCC1	NCI-H226	SRB	10 µM	–	inhibition	50.2%
CN(C)CCNC(=O)c1ccc(-c2nc3ccc4[nH]ncc4c3c3c2CCCC3)c(F)c1	ML-2	–	–	72 h	GI50	0.243 µM
CCCCCCCCCCCCCCCCCCOc1ccccc1CC(=O)OCC[N+]1(C)CCCC1	NCI-H226	SRB	10 µM	–	inhibition	86.6%
CN1CCC(NC2CCc3[nH]c4c(C(N)=O)ccc(-c5ccccc5Cl)c4c3C2)CC1 (stereo not shown)	U-937	–	–	96 h	pIC50	8.12
CCCCCCCCCCCCCCCCCCOc1cccc(CC(=O)OCC[N+](C)(C)C)c1	NCI-H226	SRB	10 µM	–	inhibition	5.79%
Cc1n[nH]c2ccc3nc(-c4ccc(C(=O)NCCN(C)C)cc4F)c4c(c3c12)CCCCC4	U-937	–	–	72 h	GI50	1.64 µM
